The subject of the data set is MS2 coat protein. The experiment in a line: apparent Kd, MS2 coat protein; higher = weaker binding; RNA-MaP array; FMN 200 µM where present. The gist of the method:
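The titrant was SNAP-549-labelled MS2 coat protein, run from 0.7 or 1.5 nM in doubling steps to 3 µM. It was applied to designs transcribed by stalled E. coli RNA polymerase on Illumina sequencing-chip clusters, without ligand first and then with constant ligand, in 100 mM Tris-HCl pH 7.5, 80 mM KCl, 4 mM MgCl2, BSA, DTT, yeast tRNA and Tween-20. The apparent Kd is the median of filtered per-cluster binding-curve fits, with green signal normalised to red-channel RNA signal and control-cluster median Fmax.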

The mark [1] stands for this setting: designed as: ON switch for flavin mononucleotide, no ligand.
Where [2] appears, read: ligand present: flavin mononucleotide, designed as: ON switch for flavin mononucleotide.
[3] abbreviates: designed as: OFF switch for flavin mononucleotide, no ligand.
[4] abbreviates: ligand present: flavin mononucleotide, designed as: OFF switch for flavin mononucleotide.

The term apparent Kd denotes a dissociation constant that holds for the conditions of the assay.

Turning to “ACAUGAGGAUCACCCAUGUAUACAUAGGAUAUUGAGGAUCAGGGAUGUUUUACAGGAUAUGUCUACAAGAAGGAUGCAAGUAAA”, the “apparent Kd” value under setting [1] came to 0.0356 µM and the “apparent Kd” value under setting [2] is 0.03 µM.
In the case of “GGUGGAAGCACAGGAUAUGUUGAUUUUAUGGUGUUACAUGAGGAUCACCCAUGUCCGCGAUUCUAACAGAAGGGUGCAUGGAUG”, the “apparent Kd” value is 0.543 µM under setting [1] and 0.0599 µM under setting [2].
Regarding “AGCUGUGGCCGAGGAUAUCUGAAACUCAAAACCGAAAUAUAAUCGGACAUGAGGAUCACCCAUGUAGAGAAGGCGGUCUCAGCA”, the “apparent Kd” value under setting [3] was found to be 0.165 µM and the “apparent Kd” value under setting [4] was determined as 0.307 µM.
For “AUGGACGCAGGAUAUACAUGAGGAUCACCCAUGUUAGGGUUGUGAGUAGGAAGGGAAGGUAGAAGGGCGAGAGU”, the “apparent Kd” value by setting is: under setting [3], 0.12 µM; under setting [4], 0.141 µM.
Take “AAUAUGAGCUGGUUUAAAUCCGAAACAUGAGGAUCACCCAUGUAGGAUAUCAGCACGAUAAGUGCUGAGAAGGACAUCCAGCUC”: the “apparent Kd” value under setting [3] amounted to 0.0156 µM and the “apparent Kd” value under setting [4] came to 0.015 µM.
With “ACAUGAGGAUCACCCAUGUUCACAUAGGAUAUUGAUUUUAUUGGUUUUAGAAUAGUAAUUAACCUCAAGAAGGAUGCCAGUUGU”, the “apparent Kd” value stood at 0.0111 µM under setting [1] and 0.00931 µM under setting [2].
For “GUCACACACCGCUCCGUGUCUGACAUGAGGAUCACCCAUGUGAGAAGGUAGCGUCGCAGUGACGUUAAGGAUAUCACGUACAGA”, the “apparent Kd” value runs as follows: under setting [3], 0.00481 µM; under setting [4], 0.0052 µM.
With “UACAUCAAUGAAGGAUAUCUAUAUCCAACAUGAGGAUCACCCAUGUUGAGGAUCACCCAUGUAAAGGAGAAGGUUAACAUAACU”, the “apparent Kd” value stood at 0.0394 µM under setting [1] and 0.034 µM under setting [2].
Take “AAUCCACAUGAGGAUCACCCAUGUGAGGAUAUGAUACUAUGUACUUCGGUACAUAGUAUCAGAAGGCACAUAAA”: the “apparent Kd” value reads like this: under setting [3], 0.0241 µM; under setting [4], 0.081 µM.
As for “UAUAUAUAGUAAGGAUAUGUAUUAAUUUUAGAAACAGAAGGUACUGACAUGAGGAUCACCCAUGUUUUAGUGUGGGCAUGUAGA”, the “apparent Kd” value under setting [3] worked out at 0.0983 µM and the “apparent Kd” value under setting [4] is 0.147 µM.
Regarding “ACAUUAGUACCACAUGUAUUACAUGAGGAUCACCCAUGUUACUAGGAUAUGUAUUAGAAUUUACAACAGAAGGAGUUAUUAUGU”, the “apparent Kd” value by setting is: under setting [3], 0.0172 µM; under setting [4], 0.0171 µM.
Taken in the same sequence, the figures for “GGAUAGGACAGAGGAUAUACAGAUAGGAUCUACUAUCAAACAUUCCUGACAUGAGGAUCACCCAUGUAGAAGGCUGUCCUAUCG” were 0.0227 µM and 0.0754 µM.
Regarding “AGUGUCAUCGAGAAGGCCUCAACAUGAGGAUCACCCAUGUUGUAAUAUGGGAGGAUAUCGAUGAUACAGCUACGUUUCGUAGCA”, the “apparent Kd” value under setting [1] worked out at 0.0207 µM and the “apparent Kd” value under setting [2] was found to be 0.00579 µM.
In the same order, the values of “CCGAUGCUUAUAAAACAUGAGGAUCACCCAUGUGAGACACAUGAGGAUAUGCAGGUCAAAGACUUGCAGAAGGCAUAGCGUCGG” are 0.644 µM and 0.0618 µM.
On to “GGUACUCAAAGAGUACCAAUAUGAACAUGAGGAUCACCCAUGUAGGAUAUGCUACUCAAAGAGUAGCAGAAGGAUAUGUGUCUA”, for which the “apparent Kd” value is 0.0196 µM under setting [3] and 0.0212 µM under setting [4].
For “AAUACAUGAGGAUCACCCAUGUUAUGUUCAAACAAUAUGAGUGAGGAUAUACUGAGUUAGUUAUGGUAGAAGGCACUGGGUUCA”, the “apparent Kd” value reads like this: under setting [1], 0.0563 µM; under setting [2], 0.0362 µM.
In the case of “AGUCGGAGCAGAGGAUAUACAUGAGGAUCACCCAUGUAAUAAGAUCAAGCCUGGAAACAGGCAAUGUAGAAGGCUGCUCCGACA”, the “apparent Kd” value by setting is: under setting [3], 0.0342 µM; under setting [4], 0.338 µM.
For “GCCUUGUCAGGAUAUCCGCGCGGGUGGCGCAUGCACUGCGUGGAGAAGGGACAUGAGGAUCACCCAUGUGCGUA”, the “apparent Kd” value was found to be 0.0892 µM under setting [3] and 0.317 µM under setting [4].
As for “GGUUAAUAUCGAGGAUAUGUCUAGACACAUGAGGAUCACCCAUGUAUGUGUAUAGAAGGCGAUAUUAACAGCAUGUUACAUGCG”, the “apparent Kd” value worked out at 0.0388 µM under setting [1] and 0.0164 µM under setting [2].
Take “ACAUGCCUGUCGAUGCUCGACAUGAGGAUCACCCAUGUACAGCAGGAUAUGCAGAACUAACUCGUGCAGAAGGGCUGUACCUAA”: the “apparent Kd” value runs as follows: under setting [3], 0.0908 µM; under setting [4], 0.226 µM.

Values taken from the EternaBench riboswitch data.
